Measured values as given in ChEMBL document CHEMBL5653608 (Br J Pharmacol, 2011).

Assays:
[1] = Inhibition of EFS-induced contraction of human myometrium incubated for 60 mins; format: functional, tissue-based
Method in brief: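 Human myometrial strips (donors aged 24–76) in a 15 mL Krebs bath at 37°C, under EFS at 15 V, 1.5 ms pulses, 10 s every 100 s, at a submaximal 15 Hz. Antagonist (10 or 100 nM) or vehicle was equilibrated for 60 min. Cumulative butaprost (0.1 nM–10 µM) or PGE2 (0.1 nM–3 µM) was given for at least five EFS responses per concentration. pKB was calculated from same-donor concentration ratios.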

[2] = Induction of relaxation in […] C57BL/6 mouse trachea at 0.1 to 30 uM incubated for 30 mins relative to control (reference value: 21.6 +/- 8.8%); format: functional; design: scale not given: the % may be the effect or the level left; settings: dose 0.1-30 µM, 0.5 h
[3] = Induction of relaxation in nifedipine-induced carbachol pre-contracted rings of Beagle dog bronchioles incubated for 1 hr relative to control; format: functional, Canis lupus familiaris, Bronchiole; design: scale not given: the % may be the effect or the level left
Method in brief: (§1)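 Beagle bronchiole rings held at 1 g tension in Krebs at 37°C (with propranolol and phentolamine), primed with 80 mM KCl. Rings were precontracted with 1 µM carbachol, then antagonist (3–100 nM) or vehicle was equilibrated for 1 h. Cumulative PGE2 relaxation curves followed, with final 10 µM nifedipine defining maximal relaxation. KB by the Lew and Angus method.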

[4] = Induction of relaxation in nifedipine-induced carbachol pre-contracted rings of Beagle dog bronchioles incubated for 1 hr; format: functional, tissue-based, Canis lupus familiaris, Bronchiole; method in brief: as §1
[5] = Induction of relaxation in forskolin-induced carbachol pre-contracted C57BL/6 mouse trachea incubated for 30 mins; format: functional, tissue-based
Method in brief: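 Male C57BL/6 tracheal rings at 0.35 g tension in Krebs (95% O2/5% CO2, 37°C). Rings were precontracted with 10 µM carbachol before cumulative half-log PGE2 (0.1 nM–30 µM). Curves were repeated in the same ring after 30 min with 3 nM antagonist or DMSO, and 10 µM forskolin set maximal relaxation. pKB = log(CR−1) − log[B].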

IC50 [1]: 0.0173 µM
EC50 [4]: 0.09 µM
EC50 [5]: 0.133 µM
Compound: CCCCC[C@H](O)/C=C/[C@H]1[C@H](O)CC(=O)[C@@H]1C/C=C\CCCC(=O)O [DINOPROSTONE]
Activity [2]: 65.4%
Activity [3]: 82%
